Experiment [1] concerns MCF7. In words: Induction of apoptosis in human MCF7 cells assessed as appearance of fragmented nuclei at 0.5 uM after 24 hrs by Hoechst staining. The format is functional, cell-based. In a few lines: (§1)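 1 × 10^4 cells grown on coverslips, treated 24 h, PBS-washed, fixed in 4% paraformaldehyde 15 min. Stained with Hoechst at 1.0 ug/ml for 15 min at 4 °C, washed, mounted, and examined by fluorescence microscopy; untreated cells as control.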

The subject of experiment [2] is MDA-MB-231. The experiment can be described thus: Induction of apoptosis in human MDA-MB-231 cells assessed as appearance of fragmented nuclei at 0.5 uM after 24 hrs by Hoechst staining. The format is functional, cell-based. In a few lines: as §1
The test system of experiment [3] is MDA-MB-231. In words: Induction of apoptosis in human MDA-MB-231 cells assessed as DNA fragmentation at 0.25 uM after 24 hrs. The class given is functional, cell-based. In a few lines:
(§2)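 Treated 24 h with 0.25–0.74 range. Then 1 × 10^5 cells trypsinized, PBS-washed (4 °C, pH 7.4), lysed 10 min on ice (10 mM Tris-HCl pH 7.4, 10 mM EDTA, 0.5% SDS). RNase A 1 h at 37 °C, then proteinase K 4 h at 50 °C. DNA ethanol/sodium acetate precipitated, run on 1.5% agarose with ethidium bromide, viewed under UV.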

For experiment [4], the system named is MCF7. In words: Induction of apoptosis in human MCF7 cells assessed as DNA fragmentation at 0.74 uM after 24 hrs. The class given is functional, cell-based. In a few lines: as §2
Experiment [5] concerns MDA-MB-231. In words: Induction of apoptosis in human MDA-MB-231 cells assessed as DNA fragmentation at 0.74 uM after 24 hrs. The class given is functional, cell-based. The essentials: as §2
The test system of experiment [6] is MCF7. The experiment can be described thus: Induction of apoptosis in human MCF7 cells assessed as appearance of fragmented nuclei at 0.74 uM after 24 hrs by Hoechst staining. The class given is functional, cell-based. The essentials:
as §1

Experiment [7] relates to MCF7. The experiment can be described thus: Induction of apoptosis in human MCF7 cells assessed as DNA fragmentation at 0.25 uM after 24 hrs. The class given is functional, cell-based. The essentials: as §2
In experiment [8] the test system is MDA-MB-231. The experiment can be described thus: Induction of apoptosis in human MDA-MB-231 cells assessed as appearance of fragmented nuclei at 0.74 uM after 24 hrs by Hoechst staining. The class given is functional, cell-based. In a few lines: as §1
The next experiment relates to K562. The experiment can be described thus: Cytotoxicity against human K562 cells after 72 hrs by MTT assay. The format is functional, cell-based. The essentials: (§3)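 Seeded at 5000–10000 cells/well, incubated at 37 °C in CO2 with compounds at a range of concentrations, controls included, in triplicate wells. After 72 h, MTT solution (5 mg/mL) added; absorbance read at 540 nm. % cytotoxicity = 100 × [1 − (X/R1)] versus control absorbance; IC50 by nonlinear regression. Values are means of at least two independent experiments, three determinations each.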

The test system of experiment [9] is MCF7. In words: Cytotoxicity against human MCF7 cells after 72 hrs by MTT assay. The format is functional, cell-based. The essentials:
as §3
A general note: Tetrazolium dyes change colour on reduction, which living cells bring about.

The subject of another experiment is A549. The experiment can be described thus: Cytotoxicity against human […] cells after 72 hrs by MTT assay. The format is functional, cell-based. In a few lines: as §3
Another experiment concerns DU-145. In words: Cytotoxicity against human DU145 cells after 72 hrs by MTT assay. The format is functional, cell-based. The essentials: as §3
The next experiment deals with MIA PaCa-2. In words: Cytotoxicity against human MIAPaCa2 cells after 72 hrs by MTT assay. The class given is functional, cell-based. In a few lines: as §3
A further experiment deals with KB. In words: Cytotoxicity against human KB cells after 72 hrs by MTT assay. The class given is functional, cell-based. The essentials: as §3
Experiment [10] can be described thus: Cytotoxicity against mouse NIH/3T3 cells after 72 hrs by MTT assay. The class given is cell-based, NIH3T3. The essentials:
as §3

In a further experiment the test system is PA-1. The experiment can be described thus: Cytotoxicity against human PA1 cells after 72 hrs by MTT assay. The format is functional, cell-based. In a few lines:
as §3

The next experiment deals with SW-620. In words: Cytotoxicity against human SW620 cells after 72 hrs by MTT assay. The class given is functional, cell-based. The essentials:
as §3

For experiment [11], the system named is MDA-MB-231. In words: Cell cycle arrest in human MDA-MB-231 cells assessed as accumulation at G2 phase at o.74 uM after 24 hrs using propidium iodide staining by flow cytometry. The format is functional.
Experiment [12] relates to MDA-MB-231. The experiment can be described thus: Cell cycle arrest in human MDA-MB-231 cells assessed as accumulation at S phase at 0.5 uM after 24 hrs using propidium iodide staining by flow cytometry. The class given is functional. On the technique in general: In flow cytometry, cells or beads pass a laser one at a time.
Experiment [13] deals with MCF7. In words: Cell cycle arrest in human MCF7 cells assessed as accumulation at G2 phase at 0.5 uM after 24 hrs using propidium iodide staining by flow cytometry. The class given is functional.
For experiment [14], the system named is MDA-MB-231. In words: Cell cycle arrest in human MDA-MB-231 cells assessed as accumulation at G1 phase at o.74 uM after 24 hrs using propidium iodide staining by flow cytometry. The format is functional.
The subject of experiment [15] is MCF7. The experiment can be described thus: Cell cycle arrest in human MCF7 cells assessed as accumulation at S phase at o.74 uM after 24 hrs using propidium iodide staining by flow cytometry. The format is functional.
The test system of experiment [16] is MCF7. The experiment can be described thus: Cell cycle arrest in human MCF7 cells assessed as accumulation at S phase at 0.5 uM after 24 hrs using propidium iodide staining by flow cytometry. The format is functional.
Experiment [17] concerns MDA-MB-231. The experiment can be described thus: Cell cycle arrest in human MDA-MB-231 cells assessed as accumulation at G1 phase at 0.5 uM after 24 hrs using propidium iodide staining by flow cytometry. The class given is functional.
In experiment [18] the test system is MDA-MB-231. In words: Cell cycle arrest in human MDA-MB-231 cells assessed as accumulation at G2 phase at 0.5 uM after 24 hrs using propidium iodide staining by flow cytometry. The format is functional.
Experiment [19] deals with MCF7. In words: Cell cycle arrest in human MCF7 cells assessed as accumulation at G2 phase at o.74 uM after 24 hrs using propidium iodide staining by flow cytometry. The class given is functional.
Experiment [20] relates to MDA-MB-231. The experiment can be described thus: Cell cycle arrest in human MDA-MB-231 cells assessed as accumulation at S phase at o.74 uM after 24 hrs using propidium iodide staining by flow cytometry. The class given is functional.
Experiment [21] concerns MCF7. The experiment can be described thus: Cell cycle arrest in human MCF7 cells assessed as accumulation at G1 phase at 0.5 uM after 24 hrs using propidium iodide staining by flow cytometry. The class given is functional.
The subject of experiment [22] is MCF7. The experiment can be described thus: Cell cycle arrest in human MCF7 cells assessed as accumulation at G1 phase at o.74 uM after 24 hrs using propidium iodide staining by flow cytometry. The format is functional.
Where [23] appears, read: Homo sapiens, K562, 72 h, read-out: IC50.

The source of these data is ChEMBL document CHEMBL1165881, “Synthesis and cytotoxicity evaluation of (tetrahydro-beta-carboline)-1,3,5-triazine hybrids as anticancer agents” (Eur J Med Chem, 2010).

Activity calls are given as the source filed them. The calls are words filed in the database; no cut-off is given here.

On to `COC(=O)[C@@H]1Cc2c([nH]c3ccccc23)[C@@H](c2ccc(OC)cc2)N1c1nc(N2CCN(C)CC2)nc(N2CCN(C)CC2)n1` [listing 1 of 2 here], for which the result with MCF7 [1], in the experiment with MDA-MB-231 [2], with MDA-MB-231 [3], with MCF7 [4], with MDA-MB-231 [5] and in the experiment with MCF7 [6] was Active. For the same molecule, the result in the experiment on MCF7 [7] and in the experiment on MDA-MB-231 [8] was Active.

As to `CCCNc1nc(NCCC)nc(N2[C@@H](c3ccc(C)cc3)c3[nH]c4ccccc4c3C[C@@H]2C(=O)OC)n1` (racemic), the concentration for half-maximal inhibition (IC50) (usually the concentration that inhibits the measured activity by half) is “Not Active” with K562 (k562); “Not Active” in the experiment with MCF7 [9] (mcf7); “Not Active” in the experiment with A549 (a549); “Not Active” in the experiment on DU-145 (du-145); “Not Active” with MIA PaCa-2 (mia paca-2); 0.665 µM with KB (Homo sapiens, KB, 72 h). The IC50 entry (in [10] (nih3t3); in the experiment with PA-1 (pa-1); in the experiment with SW-620 (sw-620)) was “Not Active” each time.

On to `COC(=O)[C@@H]1Cc2c([nH]c3ccccc23)[C@@H](c2ccc(C)cc2)N1c1nc(N2CCN(C)CC2)nc(N2CCN(C)CC2)n1` (racemic), for which the IC50 result is “Not Active” with K562 (k562); “Not Active” with MCF7 [9] (mcf7); “Not Active” in the experiment on A549 (a549); “Not Active” with DU-145 (du-145); “Not Active” in the experiment with MIA PaCa-2 (mia paca-2); 0.106 µM in the experiment on KB (Homo sapiens, KB, 72 h). In addition, the concentration for half-maximal inhibition (IC50) entry (in experiment [10] (nih3t3); in the experiment with PA-1 (pa-1); in the experiment on SW-620 (sw-620)) was “Not Active” throughout.

Turning to `COC(=O)[C@@H]1Cc2c([nH]c3ccccc23)[C@@H](c2ccc(OC)cc2)N1c1nc(N2CCN(C)CC2)nc(N2CCN(C)CC2)n1` [listing 2 of 2 here], the half-maximal inhibitory concentration (IC50) in the experiment on K562 (setting [23]) was found to be 4.6 µM; in the experiment with MCF7 [9] (mcf7, read-out: IC50), 0.74 µM; with A549 (a549, read-out: IC50) it was 2.1 µM; with DU-145 (du-145, read-out: IC50), 6.75 µM; with MIA PaCa-2 (mia paca-2, read-out: IC50), 2.3 µM; in the experiment on KB (kb) it was 8.06 µM. The IC50 in experiment [10] (nih3t3, read-out: IC50) came to 1.96 µM; in the experiment on PA-1 (pa-1, read-out: IC50) it was 1.82 µM; in the experiment on SW-620 (sw-620, read-out: IC50), 1.35 µM. In addition, the Activity is 12.98% in the experiment on MDA-MB-231 [11]; 22.74% in the experiment with MDA-MB-231 [12]; 0.09% in the experiment with MCF7 [13]; 65.11% in the experiment with MDA-MB-231 [14]; 0.12% with MCF7 [15]; 35.5% with MCF7 [16]. The Activity in the experiment on MDA-MB-231 [17] was 64.63%; with MDA-MB-231 [18], 12.63%; in the experiment on MCF7 [19], 23.2%; in the experiment with MDA-MB-231 [20] it was 21.91%; in the experiment on MCF7 [21], 64.4%; in the experiment with MCF7 [22], 76.68%.

As for `COC(=O)[C@H]1Cc2c([nH]c3ccccc23)[C@@H](c2ccc(OC)cc2)N1c1nc(N2CCN(C)CC2)nc(N2CCN(C)CC2)n1`, the IC50 worked out at 4.48 µM with K562 (setting [23]); 12.3 µM with MCF7 [9] (Homo sapiens, MCF7, 72 h, read-out: IC50); 11.5 µM in the experiment with A549 (Homo sapiens, A549, 72 h, read-out: IC50); 2.45 µM with DU-145 (Homo sapiens, DU-145, 72 h, read-out: IC50); 5.26 µM in the experiment with MIA PaCa-2 (Homo sapiens, MIA PaCa-2, 72 h, read-out: IC50); 1.82 µM in the experiment on KB (Homo sapiens, KB, 72 h). The 50% inhibitory concentration (IC50) in [10] (Mus musculus, NIH3T3, 72 h, read-out: IC50) was found to be 5.28 µM; with PA-1 (Homo sapiens, PA-1, 72 h, read-out: IC50), 3.34 µM; with SW-620 (Homo sapiens, SW-620, 72 h, read-out: IC50) it was 3.27 µM.
